ChEMBL document CHEMBL1154198, “Chemical genetics of Plasmodium falciparum” (Nature, 2010)

Key:
Plasmodium falciparum [1] = experiment: ST_JUDE: Cytotoxicity against Plasmodium falciparum Dd2; type: functional, organism-based
Plasmodium falciparum [2] = experiment: ST_JUDE: Cytotoxicity against Plasmodium falciparum 3D7; type: functional, organism-based
Procedure, shortened: (§1)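 Asexual P. falciparum grown in human erythrocytes, exposed to compounds for 72 h, and growth read as the DNA quantity in treated versus control cultures. Dose-response run at 12 concentrations from 10 μM to 5 nM.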

[3] = ST_JUDE: Cytotoxicity using luciferase to measure ATP as an indicator of the viability of human foreskin fibroblast cells (BJ); type: toxicity, cell-based
Toxoplasma gondii = experiment: ST_JUDE: Growth inhibition of to Toxoplasma gondii, in human U-2OS cells, as measured by luciferase.; type: functional, organism-based; conditions: RH, U2OS
Procedure, shortened: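 T. gondii parasites engineered to express luciferase; drug sensitivity read by luminescence.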

Trypanosoma brucei = experiment: ST_JUDE: Cytotoxicity using luciferase to measure ATP as an indicator of the viability of Trypanosoma brucei; type: functional, organism-based
Leishmania major = experiment: ST_JUDE: Cytotoxicity using Alamar Blue to measure viability of Leishmania major; type: functional, organism-based
Procedure, shortened: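 L. major promastigotes; drug susceptibility read with Alamar Blue.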

Plasmodium falciparum [4] = experiment: ST_JUDE: Cytotoxicity against Plasmodium falciparum V1/S; type: functional, organism-based
[5] = ST_JUDE: Cytotoxicity using luciferase to measure ATP as an indicator of the viability of human Burkitt''s lymphoma lymphoblast cells (Raji); type: toxicity, cell-based
Plasmodium falciparum [6] = experiment: ST_JUDE: Cytotoxicity against Plasmodium falciparum D10 transfected with yeast DHOD; type: functional, organism-based
Plasmodium falciparum [7] = experiment: ST_JUDE: Plasmodium falciparum K1 EC50 (uM) as measured by SYBR green dye; type: functional, organism-based
Plasmodium falciparum [8] = experiment: ST_JUDE: Cytotoxicity against Plasmodium falciparum W2; type: functional, organism-based
Plasmodium falciparum [9] = experiment: ST_JUDE: Plasmodium falciparum 3D7 EC50 (uM) as measured by SYBR green dye; type: functional, organism-based
[10] = ST_JUDE: Cytotoxicity using luciferase to measure ATP as an indicator of the viability of human epithelial embryonic kidney cells (HEK293); type: toxicity, cell-based
Plasmodium falciparum [11] = experiment: ST_JUDE: Cytotoxicity against Plasmodium falciparum SB-A6; type: functional, organism-based
Plasmodium falciparum [12] = experiment: ST_JUDE: Cytotoxicity against Plasmodium falciparum K1; type: functional, organism-based; procedure, shortened: as §1
[13] = ST_JUDE: Cytotoxicity using luciferase to measure ATP as an indicator of the viability of human epithelial hepatocellular carcinoma cells (HepG2); type: toxicity, cell-based

Compound | EC50 (Plasmodium falciparum [1]) [nM] | EC50 (Plasmodium falciparum [2]) [nM] | EC50 [3] [nM] | EC50 (Toxoplasma gondii) [nM] | EC50 (Trypanosoma brucei) [nM] | EC50 (Leishmania major) [nM] | EC50 (Plasmodium falciparum [4]) [nM] | EC50 [5] [nM] | EC50 (Plasmodium falciparum [6]) [nM] | EC50 (Plasmodium falciparum [7]) [nM] | EC50 (Plasmodium falciparum [8]) [nM] | EC50 (Plasmodium falciparum [9]) [nM] | EC50 [10] [nM] | EC50 (Plasmodium falciparum [11]) [nM] | EC50 (Plasmodium falciparum [12]) [nM] | EC50 [13] [nM]
COc1ccc(O)c(CN2CCN(c3cc(C)ccc3C)CC2)c1 | 741 | 2200 | > 35500 | > 19400 | > 34000 | > 15200 | 660 | > 35500 | 1230 | 488 | 566 | 1370 | > 35500 | 1290 | 992 | > 35500
Nc1ccc(-c2nc3cc(-c4ccc5[nH]c(-c6ccc(N)cc6)nc5c4)ccc3[nH]2)cc1 | 165 | 221 | > 38300 | > 21000 | 2520 | > 16400 | 154 | > 38300 | 120 | 174 | 77.9 | 264 | > 38300 | 108 | 201 | 8940
N=c1n(CCN2CCCCC2)c2ccccc2n1CC(O)c1ccc(Cl)c(Cl)c1 (stereo not drawn) | 346 | 503 | 10400 | 11500 | 4120 | > 22000 | 1430 | 21000 | 1290 | 238 | 640 | 186 | 16000 | 1270 | 617 | 6970
CCOc1cc2c(cc1OCC)C(c1cc(C)c(O)c(C)c1)NCC2 (stereo not drawn) | 420 | 1300 | > 52000 | > 28500 | 14800 | > 22200 | 868 | > 52000 | 2770 | 587 | 451 | 1830 | > 52000 | 3000 | 439 | > 52000
CCCO/C(O)=C1\C(C)=NC2=C(C(=O)CC(c3ccc(OC)cc3)C2)C1c1ccccc1Cl (stereo not drawn) | 301 | 373 | > 41900 | > 22900 | 5090 | > 17900 | 173 | > 41900 | 188 | 466 | 88.9 | 713 | > 41900 | 167 | 160 | > 41900
COc1ccc(C2CC3=NC(C)=C(C(=O)OC(C)C)C(c4ccccc4OC)C3=C(O)C2)cc1OC (stereo not drawn) | 812 | 711 | > 44800 | 11400 | 16400 | > 19200 | 434 | > 44800 | 637 | 997 | 240 | 1390 | > 44800 | 367 | 396 | > 44800
CCOc1ccc(/C=C/c2nc(=O)c3ccccc3o2)cc1 | 307 | 345 | > 39900 | 273 | > 38300 | > 17100 | 601 | > 39900 | > 10200 | 128 | 73.1 | 188 | > 39900 | > 10200 | 392 | > 39900
CCOC(=O)C1(Cc2ccc(Cl)cc2)CCN(Cc2ccccc2O)CC1 | 445 | 2000 | > 56900 | > 31200 | 12300 | > 24400 | 327 | > 56900 | 559 | 106 | 548 | 457 | > 56900 | 549 | 194 | > 56900
Oc1ccc(Br)cc1CN1CCN(Cc2ccccc2)CC1 | 776 | 1230 | > 27100 | > 14900 | > 26000 | > 11600 | 582 | > 27100 | 1750 | 419 | 848 | 867 | > 27100 | 2050 | 401 | > 27100
C=CCN1C=CC=C/C1=C\c1sc2ccccc2[n+]1CC | 920 | 1290 | > 21600 | > 11800 | 2670 | 12.2 | 2000 | 2820 | 2920 | 1440 | > 5540 | 2310 | > 21600 | 1600 | 1890 | > 21600
Oc1ccc(C2NCc3ccccc3-n3cccc32)cc1Cl (stereo not drawn) | 1380 | 1490 | > 46000 | > 25200 | > 44100 | > 19700 | 360 | > 46000 | 1770 | 357 | 1090 | 1250 | > 46000 | 2350 | 395 | > 46000
Cc1ccc(NC(=O)C2c3ccccc3C(=O)N(CC(C)C)C2c2cccs2)cc1C (stereo not drawn) | 323 | 208 | > 41200 | > 22600 | 6310 | > 17600 | 348 | > 41200 | 182 | 129 | 3810 | 63.1 | > 41200 | 232 | 182 | > 41200
CC1=NC2=C(C(=O)CC(c3ccc(Cl)cc3)C2)C(c2ccc(F)cc2)/C1=C(\O)OC(C)C (stereo not drawn) | 1300 | 989 | > 39800 | > 21800 | 1560 | > 17000 | 821 | > 39800 | 649 | 779 | 656 | 775 | > 39800 | 460 | 436 | > 39800
